ChEMBL document CHEMBL1132626 (J Med Chem, 1999)
pIC50: −log10 of the molar value.

Key:
[1] = molecular target: T1, Prostaglandin G/H synthase 2 (Homo sapiens, UniProt P35354); assay type: cell-based, CHO
T1 sequence (P35354 whole entry): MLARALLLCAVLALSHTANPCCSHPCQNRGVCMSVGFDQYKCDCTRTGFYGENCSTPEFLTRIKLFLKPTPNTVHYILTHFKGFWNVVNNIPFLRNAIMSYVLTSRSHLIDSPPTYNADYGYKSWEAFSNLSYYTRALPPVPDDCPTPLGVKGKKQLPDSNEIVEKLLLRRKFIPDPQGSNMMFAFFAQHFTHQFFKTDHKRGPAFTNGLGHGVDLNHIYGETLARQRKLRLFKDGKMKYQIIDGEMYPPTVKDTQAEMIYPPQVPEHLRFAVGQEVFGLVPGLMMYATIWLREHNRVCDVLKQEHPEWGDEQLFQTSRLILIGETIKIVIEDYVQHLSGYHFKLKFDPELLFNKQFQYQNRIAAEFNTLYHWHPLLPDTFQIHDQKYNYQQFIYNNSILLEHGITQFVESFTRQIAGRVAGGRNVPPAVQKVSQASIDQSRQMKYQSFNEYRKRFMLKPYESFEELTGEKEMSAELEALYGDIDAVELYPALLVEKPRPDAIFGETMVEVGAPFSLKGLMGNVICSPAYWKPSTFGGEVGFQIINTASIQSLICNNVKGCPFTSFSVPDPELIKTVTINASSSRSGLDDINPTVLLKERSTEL

[2] = molecular target: T1, Prostaglandin G/H synthase 2; assay type: tissue-based, Blood
[3] = molecular target: T2, Prostaglandin G/H synthase 1 (Homo sapiens, UniProt P23219)
T2 sequence (P23219 whole entry): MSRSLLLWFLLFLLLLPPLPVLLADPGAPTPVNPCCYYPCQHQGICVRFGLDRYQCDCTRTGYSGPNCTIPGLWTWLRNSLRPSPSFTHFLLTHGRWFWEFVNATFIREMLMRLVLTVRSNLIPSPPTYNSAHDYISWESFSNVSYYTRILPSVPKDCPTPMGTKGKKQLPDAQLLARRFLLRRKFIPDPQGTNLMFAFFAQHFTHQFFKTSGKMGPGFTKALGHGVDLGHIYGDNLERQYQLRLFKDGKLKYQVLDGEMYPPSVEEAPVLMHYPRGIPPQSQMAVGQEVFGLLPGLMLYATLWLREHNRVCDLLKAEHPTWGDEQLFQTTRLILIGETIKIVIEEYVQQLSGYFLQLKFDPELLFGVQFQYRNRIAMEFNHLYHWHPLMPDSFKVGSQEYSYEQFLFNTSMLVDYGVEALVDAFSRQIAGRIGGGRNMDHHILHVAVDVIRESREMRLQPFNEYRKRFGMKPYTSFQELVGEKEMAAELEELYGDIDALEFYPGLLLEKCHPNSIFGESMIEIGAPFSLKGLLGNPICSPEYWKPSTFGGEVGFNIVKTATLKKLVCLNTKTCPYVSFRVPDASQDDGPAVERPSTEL

[4] = molecular target: T2, Prostaglandin G/H synthase 1; assay type: tissue-based, Blood
Rattus norvegicus [5] = test: In vivo efficacy was evaluated using a carrageenan-induced rat hyperalgesia model as ED50.; assay type: functional
Method in brief: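 Male Sprague–Dawley rats (90–110 g) received intraplantar carrageenan (4.5 mg/paw). Compound was given orally 2 h after carrageenan. One hour later, the vocalization response to compression of the injected paw was measured with an algesiometer. ID50 was derived from at least four dose points.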

Rattus norvegicus [6] = test: Compound was tested for 10 days at 100 mg/kg/day in rats activity measured as Cr leakage; Clean; assay type: functional, organism-based
Rattus norvegicus [7] = test: In vivo efficacy was evaluated using a carrageenan-induced rat paw edema model as ED50.; assay type: functional
Method in brief: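 Male Sprague–Dawley rats (150–200 g) were fasted overnight and dosed po in vehicle (1% methocel or 5% Tween 80). After 1 h, baseline paw volume was measured by plethysmometry and 1% carrageenan in saline was injected subplantarly (500 µg/paw). Paw swelling was measured 3 h later and % inhibition calculated versus vehicle. ED50 used ≥4 dose points with 5 rats/group.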

Rattus norvegicus [8] = test: In vivo efficacy was evaluated using a LPS-induced rat pyresis model as ED50.
Rattus norvegicus [9] = test: In vivo efficacy was evaluated in adjuvant arthritis(21 day); assay type: functional; settings: 504 h, read-out: ID50 (the source's name)
Method in brief: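 Arthritis was induced in female Lewis rats (7 weeks, 144–172 g) by intradermal left hind footpad injection of 0.5 mg Mycobacterium butyricum in light mineral oil; 10 rats/group. Secondary-paw volume, body weight and radiographs were recorded on days 0, 14 and 21. Analysis used two-factor repeated-measures ANOVA with Dunnett's test.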

Structure (SMILES)	pIC50 [1]	pIC50 [2]	pIC50 [3]	pIC50 [4]	ED50 (Rattus norvegicus [5])	Cr leakage (Rattus norvegicus [6])	ED50 (Rattus norvegicus [7])	ED50 (Rattus norvegicus [8])	ED50 (Rattus norvegicus [9])
CS(=O)(=O)c1ccc(C2=C(c3cc(F)cc(F)c3)C(=O)CC2)cc1	7.82	6.21	–	4.21	3 mg/kg	Clean	2.6 mg/kg	0.8 mg/kg	4 mg/kg
CS(=O)(=O)c1ccc(C2=C(c3cncc(Cl)c3)C(=O)CC2)cc1	–	–	< 4.00	< 4.00	–	–	1.3 mg/kg	–	–
CC(C)(C)C#CC1=C(c2ccc(S(C)(=O)=O)cc2)CCC1=O	6.82	5.28	< 4.00	–	–	–	–	–	–
CS(=O)(=O)c1ccc(C2=C(c3cc(Br)ccn3)C(=O)CC2)cc1	6.20	6.33	4.74	–	–	–	–	–	–
COc1ccncc1C1=C(c2ccc(S(C)(=O)=O)cc2)CCC1=O	6.82	7.05	7.22	–	–	–	–	–	–
CS(=O)(=O)c1ccc(C2=C(c3ccccc3)C(=O)OC2)cc1 [ROFECOXIB]	–	–	–	–	–	–	1.7 mg/kg	–	–
CS(=O)(=O)c1ccc(C2=C(Oc3cc(F)cc(F)c3)C(=O)CC2)cc1	7.77	5.96	5.57	4.03	–	–	6.6 mg/kg	–	–
CS(=O)(=O)c1ccc(C2=C(/C=C/c3ccc(F)cc3)C(=O)CC2)cc1	6.76	6.30	–	4.57	–	–	> 10 mg/kg	–	–
CS(=O)(=O)c1ccc(C2=C(c3cc(Cl)cc(Cl)c3)C(=O)CC2)cc1	7.85	6.55	5.04	< 4.00	–	–	> 10 mg/kg	–	–
CS(=O)(=O)c1ccc(C2=C(c3cc(Cl)c(Cl)c(Cl)c3)C(=O)CC2)cc1	8.22	6.03	5.60	–	–	–	–	–	–
Cc1ccc(-c2cc(C(F)(F)F)nn2-c2ccc(S(N)(=O)=O)cc2)cc1 [CELECOXIB]	–	–	–	–	–	–	3.2 mg/kg	–	–
CS(=O)(=O)c1ccc(C2=C(c3cncc(Br)c3)C(=O)CC2)cc1	6.52	5.77	< 4.00	–	–	–	–	–	–
Cc1ccncc1C1=C(c2ccc(S(C)(=O)=O)cc2)CCC1=O	6.36	6.35	5.26	5.39	–	–	–	–	–
CS(=O)(=O)c1ccc(C2=C(c3cc(Cl)ccn3)C(=O)CC2)cc1	6.72	6.28	4.57	4.47	–	–	2.5 mg/kg	–	–

More lines, main results first:

pIC50 [1]	pIC50 [2]	pIC50 [3]	pIC50 [4]	Structure (SMILES)	ED50 (Rattus norvegicus [5])	Cr leakage (Rattus norvegicus [6])	ED50 (Rattus norvegicus [7])	ED50 (Rattus norvegicus [8])	ED50 (Rattus norvegicus [9])
5.82	5.01	< 5.00	–	CS(=O)(=O)c1ccc(C2=C(c3ccccn3)C(=O)CC2)cc1	–	–	–	–	–
6.77	6.19	4.47	4.14	CS(=O)(=O)c1ccc(C2=C(c3cccnc3)C(=O)CC2)cc1	0.7 mg/kg	Clean	1.7 mg/kg	0.7 mg/kg	0.6 mg/kg
7.85	6.68	5.77	5.49	CS(=O)(=O)c1ccc(C2=C(c3ccc(F)c(F)c3)C(=O)CC2)cc1	–	–	–	–	–
8.05	7.05	6.52	–	CS(=O)(=O)c1ccc(C2=C(c3ccc(F)c(Cl)c3)C(=O)CC2)cc1	–	–	–	–	–
7.72	7.10	6.30	5.43	CS(=O)(=O)c1ccc(C2=C(c3ccc(F)cc3)C(=O)CC2)cc1	–	–	3 mg/kg	–	–
7.85	7.10	7.00	–	CS(=O)(=O)c1ccc(C2=C(c3cc4ccccc4s3)C(=O)CC2)cc1	–	–	–	–	–
7.82	6.82	6.15	7.00	CS(=O)(=O)c1ccc(C2=C(c3ccc(Cl)c(F)c3)C(=O)CC2)cc1	–	–	–	–	–
7.85	6.47	5.18	–	CS(=O)(=O)c1ccc(C2=C(c3cccc(F)c3)C(=O)CC2)cc1	–	–	6.4 mg/kg	–	–
8.22	6.19	–	–	CS(=O)(=O)c1ccc(C2=C(C#Cc3ccccc3)C(=O)CC2)cc1	–	–	–	–	–
7.96	–	5.51	5.39	CS(=O)(=O)c1ccc(C2=C(c3ccccc3)C(=O)CC2)cc1	–	–	10 mg/kg	–	–
